Source: PubChem BioAssay
An excerpt weighted towards active compounds, which were near 3.8% of everything screened.
Exocytosis inh = lytic granule exocytosis inhibition; TALL-104 LAMP-1 surface exposure, flow cytometry; cells stimulated with thapsigargin and PMA; inhibition, % at 10 µM; hit rate 0.66% among 360,000; AID 651702;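 active = inhibition above about 55%, limit read from the data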
MPTP block = permeability transition pore inhibition; isolated mouse mitochondria, Ca2+ swelling absorbance, 30 min; inhibition, % at 10 µM; hit rate 1.4% among 360,000; AID 602449;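 active = inhibition of 50% or more, scaled per plate between neutral and stimulator controls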;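 note: 0% = DMSO wells given calcium and 100% = 1 mM EGTA wells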
T cell HTS = T cell immune modulation candidate; 2C CD8+ T cell-vesicle binding, flow cytometry; active compounds read low; hit rate 0.068% among 330,000; response (vesicle binding), % at 7 µM;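 active = response, share of CD8 T cells binding vesicles, and their 90th percentile fluorescence all below set limits, cut at about 80% in these data, passing the limit was not always enough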;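 note: values below 100% mean blocked vesicle binding to the CD8+ T cells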
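incubation = binding step 1.5 h, 37 °C, antibody labelling 20 min, ice | test system = 2C mouse CD8+ T cells | read-out basis = percent CD8+ FL2 mean versus row control | controls = Peptide-free naked vesicles (low) and QL9 vesicles with 0.7% DMSO vehicle (high) | detection = flow cytometry of vesicle-bound cells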
rCAG RNA binder = molecules binding r(CAG) RNA repeats; r(CAG) RNA repeat, TO-PRO-1 dye displacement fluorescence; inhibition, % at 3 µM; hit rate 1.3% among 370,000;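 active = inhibition above the plate cutoff, the mean of all test compounds on that plate plus 3 SD, cut at about 35% in these data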;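 note: 0% = DMSO alone and 100% = 100 µM mitoxantrone as full dye displacement; higher means more dye released from RNA so lower well fluorescence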
B2AR ag = agonists of human beta-2 adrenergic receptor inducing internalization | P07550 | Am2.2-beta2AR cells, FAP receptor internalization, flow cytometry | response, % (no concentration beside the values) | hit rate 0.43% among 340,000 | AID 504454;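 active = response above a set limit, near 3 SD of response in nonfluorescent compounds, cut at about 42% in these data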
Target sequence (P07550 whole entry, looked up): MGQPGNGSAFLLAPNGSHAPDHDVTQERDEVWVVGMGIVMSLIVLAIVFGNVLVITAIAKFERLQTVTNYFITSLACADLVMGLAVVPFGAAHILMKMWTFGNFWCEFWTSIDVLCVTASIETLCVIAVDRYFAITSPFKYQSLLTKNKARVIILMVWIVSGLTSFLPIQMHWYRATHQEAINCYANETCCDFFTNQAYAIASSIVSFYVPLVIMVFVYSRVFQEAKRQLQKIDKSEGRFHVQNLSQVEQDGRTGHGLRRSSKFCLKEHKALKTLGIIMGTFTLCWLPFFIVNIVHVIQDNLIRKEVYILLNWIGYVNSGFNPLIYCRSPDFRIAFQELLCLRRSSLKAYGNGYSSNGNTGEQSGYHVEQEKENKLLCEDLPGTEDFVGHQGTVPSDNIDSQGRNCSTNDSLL
V-ATPase pHluor = yeast V-ATPase proton transport regulation by pHLuorin; S. cerevisiae, pHLuorin cytosolic pH fluorescence; response, % at 10 µM; hit rate 0.37% among 350,000; in the data active = response mostly above about 7.3%, no sharp cut-off; inactive = mostly below about 5.4%; note: actives read high
* marks the source's active call; other numbers are inactive results; i = inactive; . = no result given; ! = a repeat was not active.

SMILES | Exocytosis inh | MPTP block | T cell HTS | rCAG RNA binder | B2AR ag | V-ATPase pHluor
COc1ccc(S(=O)(=O)N2CCOCC2)cc1NC(=O)COc1ccc(C)cc1 | -1.2 | 1.1 | 541.9 | 9.2 | 3.7 | 2.4
Cc1ccc(C(=O)Nc2nnc(S(=O)(=O)Nc3ccccc3C)s2)cc1C | -2.0 | -0.3 | 652.9 | 44.8* | 2.5 | -3.5
O=C(CSc1nnc2c(n1)[nH]c1ccccc12)Nc1ccc(N2CCOCC2)cc1 | -0.5 | 11.9 | 275.1 | 7.2 | 0.2 | -4.6
O=C(OCc1cn(Cc2ccc(C(F)(F)F)cc2)nn1)N1CCCC1 | . | . | . | 2.5 | . | .
CC(C)C[C@H]1COc2cccc(F)c2S(=O)(=O)N1Cc1cn(CCC2OCCO2)nn1 | . | . | . | 1.7 | . | .
CCCCC(=O)Nc1ccc2c3c(cccc13)CC2 | 1.0 | 1.2 | 475.7 | -0.3 | 45.6* | 1.1
Cc1cccc(-c2cccc3c4c([nH]c23)[C@@H]2C[C@H](N(C)C(=O)c3ccccc3F)[C@H]([C@H](C)O)CN2CC4)c1 | . | . | . | 13.0 | . | .
N=C1/C(=C\c2ccc(OC(=O)c3ccccc3)cc2)C(=O)N=C2SC(N3CCOCC3)=NN12 | 2.1 | 1.6 | 959.3 | 42.4* | 2.0 | 6.4
Cc1ccc(-c2csc3ncnc(SCC(=O)Nc4nnc(C)s4)c23)cc1 | -2.3 | 6.8 | 401.7 | 2.8 | -2.2 | -0.1
O=C1CCC2(CCC(c3ccccc3)CC2)N1CCCO (stereo not drawn) | . | . | . | 2.0 | . | .
O=C1c2sc3nc4ccccc4n3c2C(=O)N1c1ccccc1Cl | 0.7 | 2.1 | 906.0 | 10.3 | 46.1* | 10.5*
CN(Cc1ccccn1)C(=O)c1cc(COc2ccc(F)cc2Cl)on1 | 17.8 | -0.6 | . | 1.0 | . | 4.4
CCOC(=O)[C@]12CCCC=C1N(CCCOC)C(=O)[C@@H]2CC(=O)NCc1cccc2ccccc12 | . | . | . | -0.6 | . | .
O=C(/C=C/c1ccc(Cl)cc1)c1ccc([N+](=O)[O-])o1 | -2.1 | -0.8 | 147.9 | 3.4 | 18.8 | 12.1*
CC(=O)Oc1oc(-c2ccccc2)nc1/C=N/c1ccccn1 | -3.8 | 1.3 | . | -3.5 | 64.5* | -1.9
CN(Cc1ccco1)C(=O)c1cccc2c1C(=O)N(Cc1cccnc1)C2 | . | . | . | 2.9 | . | .
CC(C)c1ccc(N(C(=O)c2ccco2)C(C(=O)NC2CCCC2)c2ccncc2)cc1 (stereo not drawn) | 2.7 | -1.9 | 150.6 | -2.6 | 10.8 | 13.7*
CCCCN1CN2Cc3cc(F)ccc3C2CS1(=O)=O (stereo not drawn) | . | . | . | 3.4 | . | .
COC(=O)[C@]12C[C@H](CC(=O)N3CCC(c4ccccc4)CC3)C(=O)N(CCC3=CCCCC3)C1=C[C@H](C1CCCC1)O[C@@H]2C | . | . | . | 6.0 | . | .
Cc1ccc(S(=O)(=O)N2CCC(C(=O)Nc3cc(C(F)(F)F)ccc3N3CCOCC3)CC2)cc1C | 0.0 | -0.3 | 47.7* | -0.2 | -0.6 | 1.5
O=C(Nc1ccc(S(=O)(=O)N2CCCCC2)cc1)c1ccccc1Cl | -2.6 | 0.3 | 308.7 | -0.5 | 4.7 | -1.6
Cc1cccc(Cn2cc(COC(=O)N(C)Cc3ccccc3)nn2)c1 | . | . | . | -1.2 | . | .
CC1CCCCN1S(=O)(=O)c1ccc(C(=O)Nc2ccccc2-c2nc3ccccc3s2)cc1 (stereo not drawn) | -7.0 | -1.3 | 274.6 | 3.0 | 3.5 | 1.6
COc1ccc(/C=N/Nc2ccc(C(=O)O)cc2)cc1Br | 2.2 | -0.4 | 150.0 | 12.1 | -2.5 | 3.0
CN(C)c1ccc(N=Cc2nc(-c3ccccc3)oc2OC(=O)c2ccccc2)cc1 | -2.7 | 1.1 | 5.7* | -0.1 | -8.0 | 0.9
SMILES | Exocytosis inh | MPTP block | T cell HTS | rCAG RNA binder | B2AR ag | V-ATPase pHluor
Cc1ccc(N(CC(=O)NC2CCCCC2)C(=O)Cn2nnc(-c3ccc(C)o3)n2)cc1 | -2.7 | 2.2 | 297.8 | -4.2 | -7.2 | 13.0*
C/C(CC(=O)Nc1ccc2c(c1)OCCO2)=N\NC(=O)c1ccccc1F | -6.3 | -0.6 | 222.1 | 3.7 | 45.1* | -3.0
S=C(Nc1ccccn1)c1ccccn1 | 0.9 | -4.2 | 12.3* | -3.2 | -9.5 | 1.8
Nc1nc(SCc2ccc(Cl)cc2Cl)nc2nc3c(cc12)CCCC3 | -1.5 | 7.2 | 177.5 | 7.5 | -20.0 | 127.7*
CCOC(=O)/C(C#N)=C/c1cc(C)n(-c2ccc(C)cc2)c1C | 85.7* | -0.2 | 337.4 | 1.0 | 9.1 | -1.1
CC(C)CN1C(=O)C[C@]2(C(=O)N(C)c3ccc(NS(=O)(=O)C4CC4)cc32)C1c1ccccc1 (stereo partly drawn) | . | . | . | 1.5 | . | .
CCN(C(=O)C1CCCN1S(=O)(=O)c1ccc2c(c1)n(C)c(=O)c(=O)n2C)c1ccccc1 (stereo not drawn) | -5.5 | 0.0 | 32.3* | 2.2 | -13.4 | -1.6
Cc1cc(C)cc(OC(=O)CS(=O)c2ccc(C(F)(F)F)cc2[N+](=O)[O-])c1 (stereo not drawn) | 24.5 | 0.9 | 157.8 | -2.8 | 51.7* | 1.7
COc1ccc(-c2ccc3c(n2)CCCN3Cc2ccccc2C(F)(F)F)cc1 | . | . | . | 6.8 | . | .
Cc1nc2ccc(S(=O)(=O)NCC(=O)NCc3cccs3)cc2s1 | . | . | . | 0.3 | . | .
CC(=O)N[C@@H]1C[C@@H]2O[C@H](CO)CC[C@@H]2O[C@@H]1CCc1ccc(-c2ccc(F)cc2)cc1 | . | . | . | 3.8 | . | .
CN(C(=O)CNC(=O)c1ccccc1OCC(=O)Nc1ccc(I)cc1)c1ccccc1 | . | . | . | 3.1 | . | .
CC(C)c1ccc(-c2nc(N3CCCCC3)[nH]c(=O)c2C#N)cc1 | 3.5 | 11.8 | 408.6 | 2.6 | 2.9 | 1.4
CC(C)CC1C(C#N)=C(N)Oc2n[nH]c(-c3ccccc3)c21 (stereo not drawn) | -2.9 | 10.0 | 44.1* | 4.1 | -4.6 | 3.6
COc1ccc2c(c1)CC=C1C2CCC2(C)C(=O)C(=NO)CC12 (stereo not drawn) | 91.0* | 1.0 | . | 4.0 | 0.6 | 1.7
CCCCN1CN2Cc3cc(OC)ccc3C2CS1(=O)=O (stereo not drawn) | . | . | . | 2.0 | . | .
Cc1nnc(N/N=C/c2ccc(Br)cc2)n1N | 78.2* | 3.3 | 331.2 | 1.1 | -10.1 | 2.5
CCC(C)N(C(=O)CNc1nnnn1-c1ccccc1)C(C)CC (stereo not drawn) | . | . | . | -2.8 | . | .
O=C1C(F)=CC(COC(c2ccccc2)(c2ccccc2)c2ccccc2)OC1n1cc(F)c(=O)[nH]c1=O (stereo not drawn) | 41.0 | -6.8 | . | 25.9 | 87.2* | -0.8
Cc1ccc(Oc2nc3ccccn3c(=O)c2/C=C(\C#N)C(=O)NC2CCS(=O)(=O)C2)c(C)c1 (stereo not drawn) | 78.8* | -3.1 | 102.3 | -2.8 | 5.2 | 4.6
COC(=O)[C@]12C[C@H](CC(=O)NCc3cccc4ccccc34)C(=O)N(CCC3=CCCCC3)C1=C[C@H](C1CCCC1)O[C@@H]2C | . | . | . | 5.1 | . | .
COc1ccc2c(c1)CCCN2C(=O)C1CCCN(S(=O)(=O)c2ccc(Br)s2)C1 (stereo not drawn) | . | . | . | 5.7 | . | .
Cc1cc(C(=O)Cn2ncc(Cl)c(Cl)c2=O)c(C)n1CC(F)(F)F | 1.4 | 0.1 | 380.0 | 12.0 | 43.4* | -0.3
O=C1NC(=Nc2cccc(O)c2)S/C1=C\c1cccnc1 | -1.0 | 1.0 | 131.7 | 4.6 | 10.0 | -2.6
Cc1ccc(SC2=C(Sc3ccc(C)cc3)C(=O)c3ccccc3C2=O)cc1 | 93.0* | 1.0 | 82.9 | 11.8 | 17.8 | -1.1
Nc1cccc2c1C(=O)N(C(=O)/C=C/c1ccc(F)cc1)C2=O | 8.3 | -2.2 | 0.0 | 4.0 | 87.0* | -10.4
CC(Oc1ccc(-c2ccccc2)cc1)C(=O)N/N=C/c1cccnc1 (stereo not drawn) | 56.3* | 0.4 | 239.0 | -1.6 | 0.2 | 5.5
